Entries after “also recorded” stand apart in the source; their conditions may differ.
Experiments:
[1] = test system: HCV genotype 1b RNA replication; test: HCV genotype 1b subgenomic replicon assay in Huh-7 cells; format: cell-based, Hepatitis C virus (HCV); conditions: for EC90: Hepatitis C virus, GETYPE1B, Huh-7, read-out: Anti HCV activity EC90
In short: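 Each assay was run in replicate. Values are the mean and SD of three replicates.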

Huh-7 cells = test: Cytotoxicity in Huh-7 cells; format: cell-based; conditions: all four tested cell lines (Huh-7, PBM, CEM, Vero)

Row | Compound | EC90 [1] [µM] | other results
1 | O=c1ccn([C@@H]2O[C@H](CO)[C@@H](O)C2(Br)Br)c(=O)[nH]1 [Compound 10a] | – | Concentration up to which no antiviral (anti-HCV) activity was shown ([1]; HCV genotype 1b replicon, Huh-7 cells): > 33 µM
2 | Nc1ccn([C@@H]2O[C@H](CO)[C@@H](O)C2(Br)Br)c(=O)n1 [Compound 10b] | > 10 | –
3 | CC(C)OC(=O)[C@H](C)N[P@](=O)(OC[C@H]1O[C@@H](n2ccc(=O)[nH]c2=O)C(Br)(Br)[C@@H]1O)Oc1ccccc1 [Compound 13a] | – | Cellular toxicity (in words) (Huh-7 cells): non-toxic; also recorded: no observed toxicity
4 | CC(C)OC(=O)[C@H](C)N[P@](=O)(OC[C@H]1O[C@@H](n2cnc3c(N)ncnc32)C(Br)(Br)[C@@H]1O)Oc1ccccc1 [Compound 13c] | > 10 | –
5 | CC(C)OC(=O)[C@H](C)N[P@](=O)(OC[C@H]1O[C@@H](n2cnc3c(=O)[nH]c(N)nc32)C(Br)(Br)[C@@H]1O)Oc1ccccc1 [Compound 13d] | > 10 | –

Source: article PMC5693771 (Bioorganic & medicinal chemistry letters, 2017)
